Source: ChEMBL document CHEMBL1125007 (J Med Chem, 1990)

Legend:
P388 [1] = assay: Cytotoxicity against P388 leukemia cell line; type: functional, cell-based; settings: Mus musculus
How it was run: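 P388 murine leukemia cells kept in log phase in RPMI 1640 with 10% fetal calf serum. Drug was present in 96-well microcultures for the whole 72 h growth period. Final cell density was read by a slightly modified MTT method. IC50 is the nominal concentration cutting density to 50% of controls, with eight control cultures per plate.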

UV4 (Cricetulus griseus) = assay: Relative cytotoxic potency given as Hypersensitivity ratio of (IC50 for AA8 cell line) to (IC50 for UV4 cell line)
[2] = Rate constant for alkylation of 4-(4-nitrobenzyl)pyridine; type: ADME
Nucleic Acid [3] = assay: pBR322/DHFR26 DNA crosslinking ability at a concentration of 0.2 uM determined after Agarose gel electrophoresis run for 4 hr; + indicates Significant crosslinking; type: functional
Nucleic Acid [4] = assay: pBR322/DHFR26 DNA crosslinking ability at a concentration of 0.02 uM determined after Agarose gel electrophoresis run for 4 hr; +/- indicates Slight crosslinking; type: functional
CHO-AA8 = assay: Cytotoxicity against AA8 cell line; type: functional, cell-based; settings: Cricetulus griseus
How it was run: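 AA8 Chinese hamster ovary cells kept in log phase in Alpha MEM with 10% fetal calf serum. Drug was applied in 96-well microcultures for 18 h, then removed by three washes with fresh medium. Cells grew a further 72 h before cell density was read by methylene blue staining. IC50 is the nominal concentration cutting density to 50% of controls, with eight controls per plate.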

[5] = Rate constant for hydrolysis in aqueous acetone.; type: ADME; design: scale not given here; settings: buffer
P388 [6] = assay: Optimal dose (i.p.) given after inoculation with wild type 10 E 6 P388/W leukemia cell lines, measured on day 1; type: functional, Mus musculus
How it was run: (§1)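 Single intraperitoneal dose given in 0.1 or 0.2 mL of 30% v/v ethanol-water on day 1 after intraperitoneal inoculation of 10^6 P388 leukemia cells. ILS is the percent increase in lifespan of treated tumor-bearing animals at that optimal dose.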

P388 [7] = assay: Increase in life span of the drug treated animals against P388 leukemia when treated at a optimal dose of 45 mg/kg; type: functional; settings: Mus musculus; how it was run: as §1
[8] = Relative lipophilicity; type: physicochemical; settings: octanol/water
How it was run: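 Relative lipophilicity of the side-chain fragment -NH(CH2)nX-, calculated from substituent fragment values.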

Nucleic Acid [9] = assay: DNA crosslinking ability at a concentration of 0.2 uM determined after Agarose gel electrophoresis run for 24 hr; + indicates Significant crosslinking; type: functional
P388 [10] = assay: Increase in life span of the drug treated animals against P388 leukemia when treated at a optimal dose of 65 mg/kg; type: functional; settings: Mus musculus; how it was run: as §1
P388 [11] = assay: Increase in life span of the drug treated animals against P388 leukemia when treated at a optimal dose of 8.9 mg/kg; type: functional; settings: Mus musculus; how it was run: as §1
P388 [12] = assay: Increase in life span of the drug treated animals against P388 leukemia when treated at a optimal dose of 65 mg/kg; No activity at all doses; type: functional, organism-based; design: dose 65 mg/kg; settings: Mus musculus; how it was run: as §1
P388 [13] = assay: Increase in life span of the drug treated animals against P388 leukemia when treated at a optimal dose of 30 mg/kg; type: functional; settings: Mus musculus; how it was run: as §1
Nucleic Acid [14] = assay: pBR322/DHFR26 DNA crosslinking ability at a concentration of 0.02 uM determined after Agarose gel electrophoresis run for 4 hr; + indicates Significant crosslinking; type: functional
P388 [15] = assay: Increase in life span of the drug treated animals against P388 leukemia when treated at a optimal dose of 13.3 mg/kg; type: functional; settings: Mus musculus; how it was run: as §1
P388 [16] = assay: Increase in life span of the drug treated animals against P388 leukemia when treated at a optimal dose of 26 mg/kg; type: functional; settings: Mus musculus; how it was run: as §1
Nucleic Acid [17] = assay: DNA crosslinking ability at a concentration of 0.2 uM determined after Agarose gel electrophoresis run for 24 hr; ++ indicates extensive crosslinking; type: functional
Nucleic Acid [18] = assay: pBR322/DHFR26 DNA crosslinking ability at a concentration of 0.2 uM determined after Agarose gel electrophoresis run for 4 hr; ++ extensive Significant crosslinking; type: functional

For `O=C(O)CCCc1ccc(N(CCCl)CCCl)cc1` [CHLORAMBUCIL], the IC50 (P388 [1]) was 7500 nM and the HF (UV4 (Cricetulus griseus)) was 58.

With `Cl.Cl.Cl.Cl.ClCCN(CCCl)c1ccc(CCCCNc2c3ccccc3nc3ccccc23)cc1` the KNBP [2] was 225000 s⁻¹, the IC50 (P388 [1]) was 86 nM and the DNA crosslinking (Nucleic Acid [3]) was “Significant crosslinking”. For the same compound, the DNA crosslinking (Nucleic Acid [4]) was “+/-”, the IC50 (CHO-AA8) was 440 nM and the HF (UV4 (Cricetulus griseus)) was 36. It also gave a KH [5] of 20600 s⁻¹, an OD (P388 [6]) of 45 mg/kg and an ILS at 45 mg/kg (P388 [7]) of 52%. The Relative lipophilicity [8] was 1.21 and the DNA crosslinking (Nucleic Acid [9]) was “Significant crosslinking”.

`ClCCN(CCCl)c1ccc(OCCCCNc2c3ccccc3nc3ccccc23)cc1` showed an IC50 (P388 [1]) of 63 nM, an IC50 (CHO-AA8) of 280 nM and an HF (UV4 (Cricetulus griseus)) of 55. It also gave an OD (P388 [6]) of 45 mg/kg, an ILS at 45 mg/kg (P388 [7]) of 47% and a Relative lipophilicity [8] of 0.64.

Compound `Cl.Cl.Cl.Cl.ClCCN(CCCl)c1ccc(SCCNc2c3ccccc3nc3ccccc23)cc1` has an IC50 (P388 [1]) of 372 nM, an IC50 (CHO-AA8) of 1200 nM and an HF (UV4 (Cricetulus griseus)) of 24. The OD (P388 [6]) was 65 mg/kg, the Relative lipophilicity [8] was 0.42 and the ILS at 65 mg/kg (P388 [10]) was 37%.

For `ClCCN(CCCl)c1ccc(OCCCCCNc2c3ccccc3nc3ccccc23)cc1`, the IC50 (P388 [1]) was 50 nM, the HF (UV4 (Cricetulus griseus)) was 46 and the Relative lipophilicity [8] was 1.18. The DNA crosslinking (Nucleic Acid [9]) was “Significant crosslinking”.

In the case of `Cl.Cl.Cl.Cl.ClCCN(CCCl)c1ccc(OCCCNc2c3ccccc3nc3ccccc23)cc1`, the IC50 (P388 [1]) is reported as 47 nM, the IC50 (CHO-AA8) is reported as 380 nM and the ILS at 8.9 mg/kg (P388 [11]) is reported as 27%. The HF (UV4 (Cricetulus griseus)) was 54, the OD (P388 [6]) was 8.9 mg/kg and the Relative lipophilicity [8] was 0.26.

`Cl.O=S(=O)(CCNc1c2ccccc2nc2ccccc12)c1ccc(N(CCCl)CCCl)cc1` showed an IC50 (P388 [1]) of 2300 nM, an IC50 (CHO-AA8) of 18300 nM and an HF (UV4 (Cricetulus griseus)) of 3.3. For the same compound, the ILS (P388 [12]) was “No activity”, the OD (P388 [6]) was 65 mg/kg and the Relative lipophilicity [8] was -1.17.

With `Cl.Cl.Cl.Cl.ClCCN(CCCl)c1ccc(CCCNc2c3ccccc3nc3ccccc23)cc1` the KNBP [2] was 146000 s⁻¹, the IC50 (P388 [1]) was 61 nM and the DNA crosslinking (Nucleic Acid [3]) was “Significant crosslinking”. For the same compound, the DNA crosslinking (Nucleic Acid [4]) was “+/-”, the IC50 (CHO-AA8) was 310 nM and the HF (UV4 (Cricetulus griseus)) was 43. It also gave a KH [5] of 14500 s⁻¹, an OD (P388 [6]) of 45 mg/kg and an ILS at 45 mg/kg (P388 [7]) of 25%. For the same compound, the Relative lipophilicity [8] was 0.67 and the DNA crosslinking (Nucleic Acid [9]) was “Significant crosslinking”.

Compound `Cl.ClCCN(CCCl)c1ccc(OCCNc2c3ccccc3nc3ccccc23)cc1` has an IC50 (P388 [1]) of 72 nM, an IC50 (CHO-AA8) of 270 nM and an HF (UV4 (Cricetulus griseus)) of 54. It also gave an OD (P388 [6]) of 30 mg/kg, an ILS at 30 mg/kg (P388 [13]) of 42% and a Relative lipophilicity [8] of -0.02.

For `ClCCN(CCCl)c1ccc(CCCCCCNc2c3ccccc3nc3ccccc23)cc1`, the KNBP [2] was 157000 s⁻¹, the IC50 (P388 [1]) was 136 nM and the DNA crosslinking (Nucleic Acid [3]) was “Significant crosslinking”. For the same compound, the HF (UV4 (Cricetulus griseus)) was 36, the KH [5] was 33900 s⁻¹ and the DNA crosslinking (Nucleic Acid [14]) was “Significant crosslinking”. For the same compound, the Relative lipophilicity [8] was 2.29 and the DNA crosslinking (Nucleic Acid [9]) was “Significant crosslinking”.

Compound `Cl.Cl.Cl.Cl.ClCCN(CCCl)c1ccc(SCCCNc2c3ccccc3nc3ccccc23)cc1` has an IC50 (P388 [1]) of 360 nM, an IC50 (CHO-AA8) of 1100 nM and an HF (UV4 (Cricetulus griseus)) of 18. For the same compound, the OD (P388 [6]) was 13.3 mg/kg, the ILS at 13.3 mg/kg (P388 [15]) was 38% and the Relative lipophilicity [8] was 0.79.

`Cl.ClCCN(CCCl)c1ccc(SCCCCNc2c3ccccc3nc3ccccc23)cc1` gave an IC50 (P388 [1]) of 490 nM, an IC50 (CHO-AA8) of 1370 nM and an HF (UV4 (Cricetulus griseus)) of 21. For the same compound, the OD (P388 [6]) was 26 mg/kg, the ILS at 26 mg/kg (P388 [16]) was 48% and the Relative lipophilicity [8] was 1.22.

With `Cl.Cl.Cl.Cl.ClCCN(CCCl)c1ccc(CCCCCNc2c3ccccc3nc3ccccc23)cc1` the KNBP [2] was 144000 s⁻¹, the IC50 (P388 [1]) was 82 nM and the IC50 (CHO-AA8) was 310 nM. The HF (UV4 (Cricetulus griseus)) was 59, the KH [5] was 32000 s⁻¹ and the DNA crosslinking (Nucleic Acid [17]) was “extensive crosslinking”. For the same compound, the DNA crosslinking (Nucleic Acid [14]) was “extensive crosslinking”, the OD (P388 [6]) was 45 mg/kg and the ILS at 45 mg/kg (P388 [7]) was 58%. The Relative lipophilicity [8] was 1.75 and the DNA crosslinking (Nucleic Acid [18]) was “extensive crosslinking”.

For `O=S(=O)(CCCCCNc1c2ccccc2nc2ccccc12)c1ccc(N(CCCl)CCCl)cc1`, the IC50 (P388 [1]) was 750 nM, the HF (UV4 (Cricetulus griseus)) was 1 and the Relative lipophilicity [8] was -0.38.

Work on `Cl.O=S(=O)(CCCNc1c2ccccc2nc2ccccc12)c1ccc(N(CCCl)CCCl)cc1` yielded an IC50 (P388 [1]) of 2600 nM, an IC50 (CHO-AA8) of 9800 nM and an HF (UV4 (Cricetulus griseus)) of 5.1. The ILS (P388 [12]) was “No activity”, the OD (P388 [6]) was 45 mg/kg and the Relative lipophilicity [8] was -1.14.

Work on `ClCCN(CCCl)c1ccc(SCCCCCNc2c3ccccc3nc3ccccc23)cc1` yielded an IC50 (P388 [1]) of 380 nM, an HF (UV4 (Cricetulus griseus)) of 19 and a Relative lipophilicity [8] of 1.76.

In the case of `Cl.O=S(=O)(CCCCNc1c2ccccc2nc2ccccc12)c1ccc(N(CCCl)CCCl)cc1`, the IC50 (P388 [1]) is reported as 1900 nM, the IC50 (CHO-AA8) is reported as 1700 nM and the HF (UV4 (Cricetulus griseus)) is reported as 1.4. The ILS (P388 [12]) was “No activity”, the OD (P388 [6]) was 30 mg/kg and the Relative lipophilicity [8] was -0.92.
